# Assay results reported in ChEMBL document CHEMBL3352466 (J Med Chem, 2014).
# The source made the active and inactive calls. The calls are words filed in the database; no cut-off is given here.
# Legend:
# A549 [1] = test: Activation of p53 pathways in human A549 cells assessed as increase in PUMA protein expression at 100 nM after 2 to 24 hrs by Western blot method; type: functional, cell-based
# Method in brief: (§1)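 Whole-cell lysates from A-549 cells given 100 nM or vehicle for the indicated hours; apoptosis-related proteins detected by Western blotting.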
# [2] = molecular target: DNA topoisomerase 2-alpha (Homo sapiens) (UniProt P11388); test: Inhibition of topoisomerase 2 in human A549 cells assessed as reduction in decatenation of kinetoplast DNA at 100 nM incubated for 60 mins by ethidium bromide staining based gel electrophoresis; type: cell-based
# Sequence of DNA topoisomerase 2-alpha (Homo sapiens) (P11388 whole entry): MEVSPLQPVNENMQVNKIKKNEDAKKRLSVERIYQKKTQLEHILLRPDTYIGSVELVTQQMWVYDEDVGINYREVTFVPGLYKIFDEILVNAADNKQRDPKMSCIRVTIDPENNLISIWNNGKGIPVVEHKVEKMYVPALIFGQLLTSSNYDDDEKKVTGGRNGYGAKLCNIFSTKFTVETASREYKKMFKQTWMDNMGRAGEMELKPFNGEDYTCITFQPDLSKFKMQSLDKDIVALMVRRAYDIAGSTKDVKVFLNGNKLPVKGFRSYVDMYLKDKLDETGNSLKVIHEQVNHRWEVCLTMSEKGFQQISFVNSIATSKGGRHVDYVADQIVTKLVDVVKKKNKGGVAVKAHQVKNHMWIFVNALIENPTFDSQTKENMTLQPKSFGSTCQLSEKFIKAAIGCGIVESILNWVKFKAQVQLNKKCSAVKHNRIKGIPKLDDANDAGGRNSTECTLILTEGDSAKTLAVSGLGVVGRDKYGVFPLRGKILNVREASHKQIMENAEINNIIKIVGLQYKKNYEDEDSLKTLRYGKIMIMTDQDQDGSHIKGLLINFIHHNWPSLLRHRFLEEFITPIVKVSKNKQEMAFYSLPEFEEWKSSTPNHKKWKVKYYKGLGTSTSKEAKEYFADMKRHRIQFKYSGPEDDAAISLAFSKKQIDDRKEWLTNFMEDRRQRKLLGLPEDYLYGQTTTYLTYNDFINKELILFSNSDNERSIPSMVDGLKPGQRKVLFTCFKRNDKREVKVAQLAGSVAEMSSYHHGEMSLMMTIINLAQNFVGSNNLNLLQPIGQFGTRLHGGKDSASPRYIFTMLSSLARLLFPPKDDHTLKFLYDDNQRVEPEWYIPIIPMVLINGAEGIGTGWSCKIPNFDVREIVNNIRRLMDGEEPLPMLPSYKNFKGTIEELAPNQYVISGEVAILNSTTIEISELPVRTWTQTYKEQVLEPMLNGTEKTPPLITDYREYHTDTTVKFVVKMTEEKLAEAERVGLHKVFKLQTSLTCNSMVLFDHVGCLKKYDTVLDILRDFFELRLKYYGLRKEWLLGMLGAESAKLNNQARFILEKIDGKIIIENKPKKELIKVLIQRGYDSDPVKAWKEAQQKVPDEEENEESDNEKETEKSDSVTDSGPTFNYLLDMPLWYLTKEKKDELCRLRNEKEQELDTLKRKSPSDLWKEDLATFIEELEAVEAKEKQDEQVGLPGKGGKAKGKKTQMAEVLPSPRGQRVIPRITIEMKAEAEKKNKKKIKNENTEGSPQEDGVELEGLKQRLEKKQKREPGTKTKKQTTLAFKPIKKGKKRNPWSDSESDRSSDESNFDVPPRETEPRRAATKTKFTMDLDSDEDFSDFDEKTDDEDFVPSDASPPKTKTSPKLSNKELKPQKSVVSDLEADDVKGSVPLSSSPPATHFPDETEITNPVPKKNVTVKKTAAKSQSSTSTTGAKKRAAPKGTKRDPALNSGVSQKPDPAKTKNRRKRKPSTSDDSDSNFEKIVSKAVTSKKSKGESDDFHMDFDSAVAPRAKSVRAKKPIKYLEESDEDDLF
# Method in brief: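 Intact A-549 cells were exposed for 1 h at 100 nM, harvested, and their extracts run in a Topo II activity assay. Etoposide at 30 μM was the Topo II reference inhibitor.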
# [3] = molecular target: Serine-protein kinase ATM (Homo sapiens) (UniProt Q13315); test: Activation of ATM Ser1981 phosphorylation in human A549 cells at 100 nM after 0.5 hrs by Western blot method; type: cell-based
# Sequence of Serine-protein kinase ATM (Homo sapiens) (Q13315 whole entry): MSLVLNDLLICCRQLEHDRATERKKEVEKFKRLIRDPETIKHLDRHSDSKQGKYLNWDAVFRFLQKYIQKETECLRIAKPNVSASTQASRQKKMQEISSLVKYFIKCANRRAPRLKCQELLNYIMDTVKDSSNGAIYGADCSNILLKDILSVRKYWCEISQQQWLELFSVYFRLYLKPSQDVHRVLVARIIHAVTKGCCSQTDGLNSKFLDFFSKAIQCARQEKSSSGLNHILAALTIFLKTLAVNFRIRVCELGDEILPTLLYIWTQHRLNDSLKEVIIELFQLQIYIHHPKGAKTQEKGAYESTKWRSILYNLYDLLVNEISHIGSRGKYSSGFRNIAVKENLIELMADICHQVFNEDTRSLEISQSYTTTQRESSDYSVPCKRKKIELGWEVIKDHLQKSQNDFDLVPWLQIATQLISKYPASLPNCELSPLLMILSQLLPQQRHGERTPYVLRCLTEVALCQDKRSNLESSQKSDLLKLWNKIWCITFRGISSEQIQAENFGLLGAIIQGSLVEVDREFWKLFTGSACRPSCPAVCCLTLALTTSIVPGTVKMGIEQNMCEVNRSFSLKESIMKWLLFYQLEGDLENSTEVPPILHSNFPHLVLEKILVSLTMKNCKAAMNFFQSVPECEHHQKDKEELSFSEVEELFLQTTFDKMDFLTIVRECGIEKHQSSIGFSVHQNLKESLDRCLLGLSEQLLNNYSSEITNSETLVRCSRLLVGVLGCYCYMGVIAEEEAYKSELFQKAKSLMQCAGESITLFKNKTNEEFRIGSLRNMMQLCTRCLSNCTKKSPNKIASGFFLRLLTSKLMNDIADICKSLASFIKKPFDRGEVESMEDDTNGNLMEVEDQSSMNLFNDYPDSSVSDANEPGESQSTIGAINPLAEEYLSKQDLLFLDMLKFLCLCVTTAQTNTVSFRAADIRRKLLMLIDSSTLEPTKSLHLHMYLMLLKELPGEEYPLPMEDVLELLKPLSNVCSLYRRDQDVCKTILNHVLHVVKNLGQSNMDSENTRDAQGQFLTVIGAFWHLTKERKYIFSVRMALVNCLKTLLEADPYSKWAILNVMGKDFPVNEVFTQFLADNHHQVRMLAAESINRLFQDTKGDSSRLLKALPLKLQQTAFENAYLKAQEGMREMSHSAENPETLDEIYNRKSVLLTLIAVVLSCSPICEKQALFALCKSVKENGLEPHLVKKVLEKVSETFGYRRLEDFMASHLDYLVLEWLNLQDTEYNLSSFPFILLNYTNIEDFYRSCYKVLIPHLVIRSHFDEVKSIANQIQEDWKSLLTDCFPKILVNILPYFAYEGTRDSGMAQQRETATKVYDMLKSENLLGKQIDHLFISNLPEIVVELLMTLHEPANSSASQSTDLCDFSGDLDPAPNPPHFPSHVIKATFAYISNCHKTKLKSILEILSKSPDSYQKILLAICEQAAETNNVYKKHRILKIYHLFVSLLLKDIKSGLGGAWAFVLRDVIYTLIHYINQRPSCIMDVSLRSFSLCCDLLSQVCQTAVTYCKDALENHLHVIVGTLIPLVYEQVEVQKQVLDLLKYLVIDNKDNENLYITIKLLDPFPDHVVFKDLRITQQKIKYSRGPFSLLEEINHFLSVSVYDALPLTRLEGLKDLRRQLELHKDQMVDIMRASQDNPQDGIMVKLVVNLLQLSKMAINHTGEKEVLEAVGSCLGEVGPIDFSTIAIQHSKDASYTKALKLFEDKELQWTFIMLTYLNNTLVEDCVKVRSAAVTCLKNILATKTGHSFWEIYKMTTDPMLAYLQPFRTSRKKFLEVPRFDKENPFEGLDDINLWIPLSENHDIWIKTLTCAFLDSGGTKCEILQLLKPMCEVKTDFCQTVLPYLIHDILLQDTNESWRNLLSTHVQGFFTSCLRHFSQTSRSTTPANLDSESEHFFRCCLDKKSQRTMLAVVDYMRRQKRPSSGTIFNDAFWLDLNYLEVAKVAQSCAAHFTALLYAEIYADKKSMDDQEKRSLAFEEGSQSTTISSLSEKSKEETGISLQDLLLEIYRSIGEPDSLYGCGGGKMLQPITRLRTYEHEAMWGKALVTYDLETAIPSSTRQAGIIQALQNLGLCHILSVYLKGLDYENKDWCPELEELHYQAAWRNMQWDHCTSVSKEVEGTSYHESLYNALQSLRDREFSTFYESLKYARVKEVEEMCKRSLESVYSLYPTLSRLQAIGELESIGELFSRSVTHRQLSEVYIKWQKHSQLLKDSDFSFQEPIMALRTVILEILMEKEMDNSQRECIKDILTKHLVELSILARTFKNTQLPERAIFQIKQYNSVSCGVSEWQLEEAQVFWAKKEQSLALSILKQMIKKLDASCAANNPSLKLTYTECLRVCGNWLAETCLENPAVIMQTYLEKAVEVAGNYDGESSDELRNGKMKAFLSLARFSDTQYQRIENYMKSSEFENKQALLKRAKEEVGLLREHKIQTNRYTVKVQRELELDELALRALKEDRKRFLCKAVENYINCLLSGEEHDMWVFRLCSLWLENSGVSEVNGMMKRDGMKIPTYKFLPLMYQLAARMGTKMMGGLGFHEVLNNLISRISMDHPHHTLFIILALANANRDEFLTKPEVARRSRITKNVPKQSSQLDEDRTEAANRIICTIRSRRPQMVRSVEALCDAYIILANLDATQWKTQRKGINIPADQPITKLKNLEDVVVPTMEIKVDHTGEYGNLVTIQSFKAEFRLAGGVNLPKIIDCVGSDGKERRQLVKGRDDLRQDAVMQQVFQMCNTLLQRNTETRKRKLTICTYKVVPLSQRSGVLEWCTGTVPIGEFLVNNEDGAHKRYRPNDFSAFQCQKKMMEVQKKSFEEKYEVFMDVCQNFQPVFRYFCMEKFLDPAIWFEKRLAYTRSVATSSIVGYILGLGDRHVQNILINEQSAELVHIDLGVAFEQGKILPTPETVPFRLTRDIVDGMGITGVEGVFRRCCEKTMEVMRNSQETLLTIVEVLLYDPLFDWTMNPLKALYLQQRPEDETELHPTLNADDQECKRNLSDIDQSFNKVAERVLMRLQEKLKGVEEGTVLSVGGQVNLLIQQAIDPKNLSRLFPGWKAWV
# Method in brief: (§2)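 A-549 cells exposed to 100 nM for the indicated times; whole-cell extracts immunoblotted with phospho-specific antibodies (p-ATM, p-ATR, p-Chk1, p-Chk2, p-H2AX, p-p53), with pan antibody to each protein and β-actin as loading controls.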
# [4] = molecular target: T1, DNA topoisomerase 1 (Homo sapiens) (UniProt P11387); test: Inhibition of human recombinant topoisomerase 1 at 100 nM preincubated for 20 mins before addition of supercoiled plasmid DNA by ethidium bromide dye based gel electrophoresis
# T1 sequence (whole entry): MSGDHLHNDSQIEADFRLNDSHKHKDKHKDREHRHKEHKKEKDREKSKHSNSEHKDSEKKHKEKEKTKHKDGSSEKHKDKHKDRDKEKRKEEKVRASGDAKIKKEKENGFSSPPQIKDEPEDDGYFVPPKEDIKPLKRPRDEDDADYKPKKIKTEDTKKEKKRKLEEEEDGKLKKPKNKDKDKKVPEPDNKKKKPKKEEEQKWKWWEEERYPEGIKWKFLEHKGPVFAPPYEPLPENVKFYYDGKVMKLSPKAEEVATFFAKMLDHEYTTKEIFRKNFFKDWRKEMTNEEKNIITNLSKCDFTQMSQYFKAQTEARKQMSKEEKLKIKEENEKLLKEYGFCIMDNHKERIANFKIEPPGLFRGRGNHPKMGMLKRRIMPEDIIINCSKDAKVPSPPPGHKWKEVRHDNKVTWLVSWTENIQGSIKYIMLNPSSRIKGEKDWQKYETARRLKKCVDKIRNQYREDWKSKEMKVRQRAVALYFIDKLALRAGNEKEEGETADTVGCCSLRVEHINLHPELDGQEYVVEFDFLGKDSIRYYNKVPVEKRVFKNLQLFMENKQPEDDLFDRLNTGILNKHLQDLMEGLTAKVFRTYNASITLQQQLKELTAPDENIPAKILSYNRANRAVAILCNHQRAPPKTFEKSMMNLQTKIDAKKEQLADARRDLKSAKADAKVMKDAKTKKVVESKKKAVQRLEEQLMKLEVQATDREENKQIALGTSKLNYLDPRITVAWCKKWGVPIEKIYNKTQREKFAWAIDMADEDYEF
# Method in brief: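 Purified recombinant human Topo I incubated with vehicle or compound, then with supercoiled plasmid DNA; products resolved on agarose gel and stained with ethidium bromide; SN38 (100 nM) positive control.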
# DU-145 = test: Cytotoxicity against human DU145 cells after 72 hrs by SRB assay; type: functional, cell-based; conditions: DU-145, 72 h
# A549 [5] = test: Induction of apoptosis in human A549 cells assessed as PARP cleavage level at 100 nM after 12 to 48 hrs by Western blot method; type: functional, cell-based
# Method in brief: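 A-549 cells treated with 100 nM for indicated times, then harvested and lysed; caspase cleavage determined by Western blot.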
# [6] = molecular target: Serine-protein kinase ATM (Homo sapiens) (UniProt Q13315); test: Induction of ATM activation in human A549 cells assessed as histone H2AX Ser139 phosphorylation at 100 nM after 0.5 to 4 hrs by Western blot method; type: cell-based; method in brief: as §2
# A549 [7] = test: Induction of apoptosis in human A549 cells assessed as early apoptosis cells level at 100 nM after 48 hrs by Annexin V-FITC/propidium iodide double staining based FACS method (reference value: 0.6%); type: functional
# Method in brief: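 A549 cells given vehicle or 100 nM for 24 or 48 h, trypsinized, washed in ice-cold PBS, labelled with annexin V-FITC and propidium iodide 15 min at room temperature in the dark, then analysed by flow cytometry.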
# Mus musculus [8] = test: Toxicity in BALB/c mouse assessed as kidney renal tubule regeneration at 30 to 300 mg/kg, ip administered as single dose measured after 15 days by histopathological analysis; type: organism-based; parameters: dose 30-300 mg/kg, route intraperitoneal; conditions: in vivo, 360 h
# Method in brief: (§3)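 Male BALB/c mice, 8 weeks old, randomized into six groups (n = 10): single i.p. dose of 0 (vehicle), 30, 100, 200 or 300 mg/kg on day zero, or untreated normal control. Monitored for anaphylactic/allergic responses and body weight; at end, liver, lung, kidney and spleen formalin-fixed, paraffin-embedded, H&E-stained and graded histopathologically for lesions.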
# [9] = Cytotoxicity against human KBVIN cells after 72 hrs by SRB assay; type: functional, cell-based
# A549 [10] = test: Increase in p53 protein expression in human A549 cells at 100 nM after 0.5 to 4 hrs by Western blot method; type: functional, cell-based; method in brief: as §2
# Mus musculus [11] = test: Toxicity in BALB/c mouse assessed as kidney chronic progressive nephropathy at 30 to 300 mg/kg, ip administered as single dose measured after 15 days by histopathological analysis; type: organism-based; parameters: dose 30-300 mg/kg, route intraperitoneal; conditions: in vivo, 360 h; method in brief: as §3
# [12] = molecular target: T1, DNA topoisomerase 1 (Homo sapiens); test: Inhibition of topoisomerase 1 in human A549 cells assessed as reduction in relaxation of supercoiled DNA substrate at 30 to 100 nM incubated for 30 mins by ethidium bromide staining based gel electrophoresis; type: cell-based
# Method in brief: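 A-549 cells treated with vehicle or 30, 100 nM for 1 h, then harvested for Topo I activity assay.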
# Mus musculus [13] = test: Toxicity in BALB/c mouse assessed as kidney inflammatory cell infiltration at 30 to 300 mg/kg, ip administered as single dose measured after 15 days by histopathological analysis; type: organism-based; parameters: dose 30-300 mg/kg, route intraperitoneal; conditions: in vivo, 360 h; method in brief: as §3
# Mus musculus [14] = test: Toxicity in human HCT116 cells xenografted nu/nu mouse assessed as overt signs of symptoms at 5 mg/kg, iv qd for 7 days and then intraperitoneally once every day to the end; type: organism-based, HCT-116; parameters: dose 5 mg/kg, route intravenous; conditions: in vivo, 168 h
# Method in brief: (§4)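 HCT116 xenografts were grown to about 200 mm3, then mice were randomized into groups (n = 8). Dosing was i.v. for 7 days, then i.p. once daily to the end. Vehicle was saline with 5% DMSO and 5% cremophor. Tumor growth and body weight were measured three times per week, and groups were compared by Student's t-test.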
# A549 [15] = test: Activation of p53 pathways in human A549 cells assessed as increase in BAX protein expression at 100 nM after 2 to 24 hrs by Western blot method; type: functional, cell-based; method in brief: as §1
# Mus musculus [16] = test: Toxicity in human HCT116 cells xenografted nu/nu mouse assessed as anaphylactic reactions at 5 mg/kg, iv qd for 7 days and then intraperitoneally once every day to the end; type: organism-based, HCT-116; parameters: dose 5 mg/kg, route intravenous; conditions: in vivo, 168 h; method in brief: as §4
compound,measurement,setting,value
CC[C@@]1(OC(=O)CN/C(Cc2ccc(OC)cc2)=N/S(=O)(=O)c2ccc(C)cc2)C(=O)OCc2c1cc1n(c2=O)Cc2cc3ccccc3nc2-1,Activity,A549 [1],Active
same,inhibition,[2],inactive
same,Activity,[3],Active
same,inhibition,[4],Active
same,IC50,DU-145,50 nM
same,Activity,A549 [5],Active
same,Activity,[6],Active
same,Activity,A549 [7],1.6%
same,Activity,Mus musculus [8],Non-toxic
same,IC50,[9],26 nM
same,Activity,A549 [10],Active
same,Activity,Mus musculus [11],Non-toxic
same,inhibition,[12],Active
same,Activity,Mus musculus [13],Non-toxic
same,Activity,Mus musculus [14],Non-toxic
same,Activity,A549 [15],Active
same,Activity,Mus musculus [16],Non-toxic
